For data set [1], the system named is Mus musculus. The experiment in a line: Toxicity in ip dosed Charles River CD-1 albino mouse assessed as increase of peristalsis of small intestine. As to conditions: in vivo. In kind it is organism-based.
Data set [2] relates to Mus musculus. Briefly: Toxicity in ip dosed Charles River CD-1 albino mouse assessed as reduction of cardiac contraction. It is filed as organism-based, Heart. As to conditions: in vivo.
Data set [3] can be described thus: (§1) Toxicity in ip dosed Charles River CD-1 albino mouse measured within 5 mins. In kind it is organism-based. As to conditions: CD-1, mouse, in vivo.
Data set [4] relates to Mus musculus. The data set is described as §1. In kind it is organism-based. Conditions: mouse, in vivo, 5 min.
Data set [5] can be described thus: Ratio of hemicholinium-3 LD50 to compound LD50 for toxicity in ip dosed Charles River CD-1 albino mouse measured within 5 mins. In kind it is organism-based. Conditions: CD-1, mouse, in vivo.
Data set [6] concerns the target T1, Acetylcholinesterase (Bos taurus) (UniProt P23795).
T1 sequence (whole entry): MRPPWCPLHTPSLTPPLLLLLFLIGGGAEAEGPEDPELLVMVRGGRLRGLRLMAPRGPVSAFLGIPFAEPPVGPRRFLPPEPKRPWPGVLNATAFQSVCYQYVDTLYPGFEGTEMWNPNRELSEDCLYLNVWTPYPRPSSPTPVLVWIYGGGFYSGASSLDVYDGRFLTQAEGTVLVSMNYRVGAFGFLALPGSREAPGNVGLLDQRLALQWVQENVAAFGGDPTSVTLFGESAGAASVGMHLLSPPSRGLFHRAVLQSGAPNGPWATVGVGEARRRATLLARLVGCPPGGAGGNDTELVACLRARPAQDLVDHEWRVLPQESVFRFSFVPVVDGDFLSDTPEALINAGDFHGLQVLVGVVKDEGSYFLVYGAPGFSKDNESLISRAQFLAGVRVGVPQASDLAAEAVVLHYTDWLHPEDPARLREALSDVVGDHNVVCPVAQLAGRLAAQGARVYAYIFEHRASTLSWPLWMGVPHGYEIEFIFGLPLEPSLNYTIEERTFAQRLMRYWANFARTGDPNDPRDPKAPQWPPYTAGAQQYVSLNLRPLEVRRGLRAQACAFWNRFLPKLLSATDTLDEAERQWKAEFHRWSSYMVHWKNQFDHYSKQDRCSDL
The experiment in a line: Binding affinity to bovine erythrocyte acetylcholinesterase in water at pH 7.4 at 100 x 10^-5 M measured immediately by UV-spectra analysis. An outline of the steps: (§2)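 Test solutions 100 × 10⁻⁵ M in pH 7.4 buffered water. UV spectrum recorded against identically buffered water reference. 0.1 ml of bovine erythrocyte acetylcholinesterase (40 μ/ml, pH 7.4 buffer) was added to 1-ml sample and reference, giving an enzyme level similar to blood. Spectrum recorded immediately, then again after incubation at 37° for 6 h. Shift in λmax was read.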

Data set [7] has as its target T1, Acetylcholinesterase (Bos taurus). Briefly: Binding affinity to bovine erythrocyte acetylcholinesterase in water at pH 7.4 at 100 x 10^-5 M up to 6 hrs by UV-spectra analysis. An outline of the steps: as §2
Data set [8] is described as follows: Toxicity in ip dosed Charles River CD-1 albino mouse assessed as mortality at >LD95 in presence of neostigmine. In kind it is organism-based. Conditions: CD-1, mouse, in vivo, read-out: Activity. An outline of the steps: (§3)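 CD-1 male mice. Choline (20 mg/kg) or neostigmine (0.2 mg/kg) was given ip 1 min before an ip >LD95 dose of compound in saline. Read-out was % mortality.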

Data set [9] can be described thus: Chemical stability of the compound in water at pH 7.4 up to 48 hrs by NMR analysis. In kind it is physicochemical. As to conditions: buffer, pH 7.4, 48 h.
Data set [10] is described as follows: Toxicity in ip dosed Charles River CD-1 albino mouse assessed as mortality at >LD95 in presence of choline. It is filed as organism-based. Conditions: CD-1, mouse, in vivo, read-out: Activity. The essentials:
as §3

Data set [11] is described as follows: Chemical stability of the compound in deuterium oxide solutions at slightly acidic condition up to 48 hrs by NMR analysis. In kind it is physicochemical.
The nature of data set [12]: Chemical stability of the compound in deuterium oxide solutions at pH 7.4 up to 48 hrs by NMR analysis. In kind it is physicochemical. As to conditions: buffer, pH 7.4, 48 h.
A short description of data set [13]: Chemical stability of the compound in water at slightly acidic condition up to 48 hrs by NMR analysis. Conditions: buffer. It is filed as physicochemical.

The structures appear in SMILES notation. Active and inactive are the calls of the source. No cut-off for these calls is given here.

The values that follow come from ChEMBL document CHEMBL3272057, “Synthesis and structure-toxicity relationships of three new stable analogues of acetyl-seco-hemicholinium-3” (J Med Chem, 1976).

The LD50 is the dose expected to kill half of the subjects tested. A higher LD50 goes with lower toxicity.

`CC(=O)OCC[N+](C)(C)CC(=O)c1ccc(-c2ccc(C(=O)C[N+](C)(C)CCOC(C)=O)cc2)cc1.[Br-].[Br-]`: the Activity result with Mus musculus [1] is recorded as “Toxic”; in the data set on Mus musculus [2] it was “Non-toxic”. In data set [3], this compound gave an LD50 at 5 min of 0.125 mg/kg. Moreover, the LD95 with Mus musculus [4] turned out to be 0.4 mg/kg. Further, the selectivity ratio at 5 min in data set [5] came out at 1. For the same compound, the result in [6] was Active.

`C[N+]1(C)CCOC(O)(c2ccc(-c3ccc(C4(O)C[N+](C)(C)CCO4)cc3)cc2)C1` (configuration not stated) [HEMICHOLINIUM-3]: the figures for the Activity result in the data set with Mus musculus [1] and in the data set on Mus musculus [2] were “Toxic” and “Non-toxic”, respectively. In data set [7], the result was inactive. This compound displayed an LD50 at 5 min in data set [3] of 0.13 mg/kg. Further, the LD95 with Mus musculus [4] turned out to be 0.2 mg/kg.

As for `CC(=O)CCC[N+](C)(C)CC(=O)c1ccc(-c2ccc(C(=O)C[N+](C)(C)CCCC(C)=O)cc2)cc1.[Br-].[Br-]`, the values for the Activity entry in the data set with Mus musculus [1] and in the data set with Mus musculus [2] were “Toxic” and “Non-toxic”, respectively. Further, the mortality stood at 70% in data set [8] and 0% in data set [10]. For the same compound, the Stability result in data set [9], in [11], in [12] and in data set [13] was “Stable” in each case. Besides, in data set [7], the outcome was inactive. Besides, the 50% lethal dose (LD50) at 5 min in data set [3] amounted to 3.1 mg/kg. In the data set with Mus musculus [4], this compound returned an LD95 of 4.6 mg/kg. The selectivity ratio at 5 min in data set [5] is 23.8.

For the compound `CCCCC[N+](C)(C)CC(=O)c1ccc(-c2ccc(C(=O)C[N+](C)(C)CCCCC)cc2)cc1.[Br-].[Br-]`, the Activity result with Mus musculus [1] is “Toxic”; with Mus musculus [2], “Non-toxic”. The values for the mortality in data set [8] and in data set [10] were 80% and 30%, respectively. Besides, the Stability entry in data set [9], in data set [11], in data set [12] and in data set [13] was “Stable” throughout. Also, the result in data set [7] was inactive. Besides, the LD50 at 5 min in data set [3] was 5.6 mg/kg. The same compound had an LD95 with Mus musculus [4] of 5.8 mg/kg. The selectivity ratio at 5 min in data set [5] turned out to be 43.1.

As to `CCOCC[N+](C)(C)CC(=O)c1ccc(-c2ccc(C(=O)C[N+](C)(C)CCOCC)cc2)cc1.[Br-].[Br-]`, the values for the Activity result in the data set with Mus musculus [1] and with Mus musculus [2] were “Toxic” and “Non-toxic”, respectively. The mortality in [8] was 80%; in [10] it was 0%. Further, the Stability result in data set [9], in data set [11], in data set [12] and in data set [13] was “Stable” each time. The result in data set [7] was inactive. The compound also returned an LD50 at 5 min in data set [3] of 1.84 mg/kg. The LD95 in the data set with Mus musculus [4] is 2.67 mg/kg. For the same compound, in data set [5], the selectivity ratio at 5 min came to 14.2.
